In all, about 1,300 compounds went through this assay and about 65 (5%) were called active. The list is a sample of the results. Measured potencies and affinities stand elsewhere. Values without a mark were called inactive.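 The calls were made as follows: active = growth inhibition reaching a set limit at one or more tested doses; inactive = the rest.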

A short description of this test: growth inhibition of wild-type E. coli, dose response, BW25113 wild type, OD615 (AID 638). The conditions noted are these: at 100 µM (top of the series) unless noted. The gist of the method: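 Material – E. coli BW25113 wild type · Medium – Kanamycin-supplemented LB broth · Doses – compound dilution series for dose-response · Incubation – 20 h compound exposure, 37 °C · Technique – optical density (absorbance) at 615 nm · Read-out basis – IC50 from 4-parameter logistic, bounds fixed 0–100% · Control set – chloramphenicol at 30 µM final as inhibition control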
As to `O=c1c2c(nc3c(-c4cccc5ccccc45)c[nH]n13)CCC2`, the growth inhibition was -1.35%.

In the case of `CCc1c(O)nc(SCC(=O)Nc2ccc(C)cc2)n(C2CCCCC2)c1=O`, the growth inhibition was -10.1%.

Consider `Cc1ccc(Cn2ccc(NC(=O)c3cc(CC(C)C)on3)n2)cc1`, for which the growth inhibition is 0.62%.

Consider `O/N=C(\c1ccc(Cl)cc1)c1cc2ccccc2o1`, for which the growth inhibition was 8.62%.

As to `CCCCOC(=O)Nc1ccc(C(=O)OCCC)cc1`, the growth inhibition is 6.71%.

For the compound `CCn1cc(C(=O)O)c(=O)c2cnc(N3CCN(C(=O)Nc4ccccc4)CC3)nc21`, the growth inhibition is 5.93%.

For `O=C(CSc1nnc2scc(-c3ccccc3)n12)Nc1nsc(-c2ccccc2)n1`, the growth inhibition was -9.04%.

As to `COc1ccc(C2c3sc(=O)[nH]c3SC3C4CCC(C4)C23)cc1` (stereo not drawn), the growth inhibition is 0.8%.

Take `COc1ccc(S(=O)(=O)Nc2ccc(S(=O)(=O)N3CCCCC3)cc2)cc1`: the growth inhibition is -5.18%.

On to `COc1ccc(C2CC(c3ccccc3)n3nc(NC(=O)c4cccs4)nc3N2)cc1` (stereo not drawn), for which the growth inhibition was 3.83%.

As for `CN(c1ccccc1C(=O)Nc1ccc(S(=O)(=O)N2CCCCC2)cc1)S(C)(=O)=O`, the growth inhibition was -1.44%.

Consider `O=C(OC1CCc2ccccc2C1=O)c1ccccc1O` (stereo not drawn), for which the growth inhibition was 9.44%.

With `CCn1c(=O)c(C(=O)Nn2c(C)nc3ccccc3c2=O)c(O)c2ccccc21`, the growth inhibition was 2.63%.

Regarding `CCc1nc2ccccc2c(=O)n1NC(=O)c1c(O)c2cccc3c2n(c1=O)CCC3`, the growth inhibition was -13.7%.

Consider `CCOC(=O)C1=C(C)NC(SCC(=O)Nc2cc(C)on2)=C(C#N)C1c1cccs1` (stereo not drawn), for which the growth inhibition is 3.97%.

`COc1ccc(CNC(=O)c2cc(-c3ccccc3OC)on2)cc1`: the growth inhibition was 10.6%.

For `O=C(Nc1nnc(-c2cccs2)o1)c1cccc(Oc2ccccc2)c1`, the growth inhibition was 12.7%.

`CN1C(=O)C2(OCC(COc3ccc(Cl)cc3)O2)c2ccccc21` (stereo not drawn): the growth inhibition is -7.83%.

Turning to `Cc1ccc(Cl)cc1N1CCN(C(=O)c2ccc(NS(=O)(=O)c3c(C)noc3C)cc2)CC1`, the growth inhibition was -7.75%.

As to `Cc1ccc(NC(=O)N2CCC(c3nc4c(nnn4Cc4cccc(Cl)c4)c(=O)[nH]3)CC2)cc1`, the growth inhibition is -0.39%.

Take `O=C(Nc1nc2ccccc2s1)C1CCCN1S(=O)(=O)c1ccc(Cl)cc1` (stereo not drawn): the growth inhibition is -7.08%.

In the case of `Cc1cc(Nc2ccccc2)nc(-c2ccccc2O)n1`, the growth inhibition was -4.57%.

`CCCCCCOC(=O)C(C#N)c1nc2ccccc2nc1N1CCN(C)CC1` (stereo not drawn): the growth inhibition was 12.3%.

As to `Cn1c(=O)c(C(=S)NC(=O)C2CC2)c(N)n(Cc2ccccc2)c1=O`, the growth inhibition is -3.57%.

For the compound `O=C(OC1CCCCC1)c1ccc(NC(=O)c2ccco2)cc1`, the growth inhibition is 2.7%.

With `CC(C)COC(=O)NCCOC(=O)Nc1cccc(Cl)c1`, the growth inhibition was 18.9%.

For the compound `CCCOC(=O)c1ccc(Oc2cn[nH]c2-c2ccc(OCC)cc2O)cc1`, the growth inhibition is 8.01%.

In the case of `CCOc1ccc2[nH]c3c(N4CCN(c5ccccn5)CC4)ncnc3c2c1`, the growth inhibition is -8.17%.

For the compound `CC(C)(C)N1C(=O)Cc2c1nc(N)c1c(N)nc(N3CCCCC3CO)c(C#N)c21` (stereo not drawn), the growth inhibition is -2.72%.

As for `O=C(CN1CCN(S(=O)(=O)c2ccc(F)cc2)CC1)Nc1ccc(Cl)c(C(F)(F)F)c1`, the growth inhibition was 1.58%.

For `Cn1c(=O)c2c(nc(N3CCCCCC3)n2Cc2cccc3ccccc23)n(C)c1=O`, the growth inhibition is -1.26%.

In the case of `O=C(NC1CCCC1)c1sc(=S)n2c1[nH]c(=O)c1ccccc12`, the growth inhibition was -2.92%.

For the compound `O=C(CN(Cc1ccc2c(c1)OCO2)C(=O)CSc1nc2ccccc2o1)NC1CCCCC1`, the growth inhibition was -6.97%.

In the case of `Cc1cccc(N2C(N)=C(C#N)C(C#N)(C#N)C2c2ccccc2)c1` (stereo not drawn), the growth inhibition is -0.76%.

Take `C=CCOC(=O)C(C#N)c1nc2ccccc2nc1N1CCCC1` (stereo not drawn): the growth inhibition was -1.85%.

With `CCn1c(C(=O)N2CCC(Cc3ccccc3)CC2)cc2sccc21`, the growth inhibition was -18.6%.

In the case of `Cc1cc2n(n1)C(c1ccc3c(c1)OCO3)Nc1c(C)cccc1-2` (stereo not drawn), the growth inhibition is -5.6%.

For `Clc1ccc(OCCn2ccnc2)c2ccccc12`, the growth inhibition is 12.7% [at 50 µM].

With `COc1cc(NS(=O)(=O)c2ccc(Br)cc2)c(OC)cc1NC(=O)c1ccco1`, the growth inhibition was -12%.

Regarding `Clc1ccc(C2=Nn3c(nnc3-c3n[nH]c4c3CCC4)SC2)cc1Cl`, the growth inhibition is 1.98%.

In the case of `CCc1nnc(NC(=O)c2cccc(C(=O)Nc3nnc(CC)s3)n2)s1`, the growth inhibition was 9.58%.

In the case of `CCn1c(Cn2nnc(-c3ccccc3)n2)nnc1SCc1ccc(Cl)c(Cl)c1`, the growth inhibition was -0.33%.

Consider `CCOc1ccccc1N1CCN(Cc2ccc(Br)s2)CC1`, for which the growth inhibition was -0.45%.

Take `CCOc1ccc(S(=O)(=O)Nc2cccc(Cl)c2)cc1`: the growth inhibition is 20% (active).

Consider `CCOC(=O)c1cc2sccc2n1Cc1ccc(C#N)cc1`, for which the growth inhibition was -10.3%.

Take `CC1CCN(c2nc3ccccc3nc2C(C#N)S(=O)(=O)c2ccccc2)CC1` (stereo not drawn): the growth inhibition is -11.4%.

Turning to `CCn1c(SC)nnc1-c1sc2cc(Cl)ccc2c1Cl`, the growth inhibition is 2.34%.

In the case of `CC(C)(C)C(=O)Cn1c(=N)n(Cc2ccccc2)c2ccccc21`, the growth inhibition was 1.06%.

With `Cc1cc(N2CCN(C(c3ccccc3)c3ccccc3)CC2)n2ncnc2n1`, the growth inhibition is 6.9%.

In the case of `CCN(CC)c1ccc(C(=O)Nc2cccc(F)c2)cc1`, the growth inhibition is 0.51%.

For the compound `COc1ccc(OC)c(S(=O)(=O)n2cnc3cc(C)c(C)cc32)c1`, the growth inhibition is -5.06%.

Turning to `O=C(Nc1nnc(-c2ccc(F)cc2)o1)c1ccco1`, the growth inhibition was 1.59%.

Turning to `CC(C)OCCCNc1ncnc2c1[nH]c1ccc(F)cc12`, the growth inhibition was 9.62%.

In the case of `CC(C)OCCCNc1ncnc2c1[nH]c1ccccc12`, the growth inhibition is 8.07%.

Turning to `C=CCn1c(SCC(O)Cn2c3ccccc3c3ccccc32)nnc1-c1ccco1` (stereo not drawn), the growth inhibition is -9.43%.

In the case of `Cc1cc(N2CCCCC2)nc(SCc2ccc(C#N)cc2)n1`, the growth inhibition is -5.55%.

As for `Cc1onc(-c2ccccc2)c1C(=O)OCC(=O)c1ccccc1`, the growth inhibition was 1.87%.

As for `N#Cc1nc(Cc2cccc3ccccc23)oc1NCCCn1ccnc1`, the growth inhibition is 2.47%.
